pIC50: −log10 of the molar value.
Legend:
Assay type in all cases: cell-based
RAW264.7 [1] = assay: Cytotoxicity against mouse RAW264.7 cells by MTT assay
RAW264.7 [2] = assay: Inhibition of LPS-induced NF-kappaB activation in mouse RAW264.7 cells transfected with IKKbeta-pSV-b-galactosidase control vector at 30 uM after 20 hrs by secretory alkaline phosphatase assay
How it was run: (§1)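 RAW 264.7 cells stably carrying a pNF-κB-SEAP-NPT reporter were transfected by lipofectamine with a constitutively active IKKβ vector plus pSV-β-galactosidase control vector. Cells were treated with samples for 20 h. Culture medium aliquots were heated at 65 °C for 5 min and reacted with 4-methylumbelliferyl phosphate in the dark. SEAP fluorescence was read at ex 360/em 449 nm and normalized to β-galactosidase activity.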

[3] = Inhibition of LPS-induced NF-kappaB activation in mouse RAW264.7 cells transfected with IKKbeta-pSV-b-galactosidase control vector after 20 hrs by secretory alkaline phosphatase assay; how it was run: as §1

Row | pIC50 [3] | SMILES | pIC50 (RAW264.7 [1]) | inhibition (RAW264.7 [2]) [%]
1 | 5.00 | CC(C)CCOc1cccc(O)c1C(=O)/C=C/c1ccc(O)cc1 | < 4.52 | 100
2 | < 4.52 | CCCCCCCCCCOc1cccc(O)c1C(=O)/C=C/c1cc(OC)c(O)c(OC)c1 | < 4.52 | 53
3 | 4.54 | CCCCCCCCCCCCCCOc1ccc(C(=O)/C=C/c2ccc(O)cc2)c(O)c1 | < 4.52 | 50
4 | < 4.52 | CCCCCCOc1cccc(O)c1C(=O)/C=C/c1ccc(OCCCCC)cc1 | < 4.52 | 17
5 | < 4.52 | CCCCCCCCCCOc1cccc(O)c1C(=O)/C=C/c1ccc(Cl)c(Cl)c1 | < 4.52 | 26
6 | < 4.52 | CCCCCCCCCCOc1cccc(O)c1C(=O)/C=C/c1cccc(O)c1 | < 4.52 | 22
7 | 5.57 | CCCCCCCCCCOc1cccc(O)c1C(=O)/C=C/c1ccc(O)cc1 | < 4.52 | 100
8 | < 4.52 | CCCCCCCCCCOc1cccc(O)c1C(=O)/C=C/c1ccc(OC)cc1 | < 4.52 | 18
9 | 5.03 | CCCCCCCCCCCCOc1cccc(O)c1C(=O)/C=C/c1ccc(O)cc1 | < 4.52 | 100
10 | < 4.52 | CCCCCCCCCCCCCCCCCCOc1cccc(O)c1C(=O)/C=C/c1ccc(O)cc1 | < 4.52 | 22
11 | < 4.52 | CCCCCCCCCCOc1cccc(O)c1C(=O)/C=C/c1ccc(C)cc1 | < 4.52 | 8
12 | < 4.52 | CCCCCCCCCCCCCCCCOc1cccc(O)c1C(=O)/C=C/c1ccc(O)cc1 | < 4.52 | 42
13 | 5.30 | CCCCCCCCOc1cccc(O)c1C(=O)/C=C/c1ccc(O)cc1 | < 4.52 | 100
14 | 5.02 | CCCCCCCCC(CCCCCC)CCOc1cccc(O)c1C(=O)/C=C/c1ccc(O)cc1 (configuration not stated) | < 4.52 | 100
15 | < 4.52 | O=C(/C=C/c1ccc(O)cc1)c1c(O)cccc1OCc1ccccc1 | < 4.52 | 28
16 | < 4.52 | CCCCC/C=C\CCCCOc1cccc(O)c1C(=O)/C=C/c1ccc(O)cc1 | < 4.52 | 8
17 | 5.02 | CCCCCCCCCCOc1cccc(O)c1C(=O)/C=C/c1ccc(O)c(Cl)c1 | < 4.52 | 100
18 | 5.38 | CCCCCCCCCCCCCCOc1cccc(O)c1C(=O)/C=C/c1ccc(O)cc1 | < 4.52 | 100
19 | < 4.52 | CCCCCCCCCCCCOc1cccc(O)c1C(O)CCc1ccc(O)cc1 (configuration not stated) | < 4.52 | 80
20 | < 4.52 | CCCCCCOc1cccc(O)c1C(=O)/C=C/c1ccc(O)cc1 | < 4.52 | 15
21 | < 4.52 | CCCCCCCCCCCCCCOc1cccc(O)c1C(=O)/C=C/c1ccc(OCCCCCCCCCCCCC)cc1 | < 4.52 | 10
22 | < 4.52 | CCCCCCCCCCCCOc1cccc(O)c1C(=O)CCc1ccc(O)cc1 | < 4.52 | 52
23 | < 4.52 | CCCCCCCCCCOc1cccc(O)c1C(=O)/C=C/c1ccccc1O | < 4.52 | 45
24 | < 4.52 | O=C(/C=C/c1ccc(O)cc1)c1c(O)cccc1OCC1CCCCC1 | < 4.52 | 60

— ChEMBL document CHEMBL2040804, “A SAR study on a series of synthetic lipophilic chalcones as inhibitor of transcription factor NF-κB” (Eur J Med Chem, 2012)
